Laboratory results published in ChEMBL document CHEMBL4325867, “Synthesis and biological evaluation of novel H6 analogues as drug resistance reversal agents” (Eur J Med Chem, 2019).

Key:
[1] = molecular target: T1, ATP-dependent translocase ABCB1 (Homo sapiens, UniProt P08183); assay: Reversal of P-gp-mediated drug resistance in human KBV cells assessed as potentiation of paclitaxel-induced cytotoxicity by measuring cell survival at 5 uM after 72 hrs by MTT assay (reference value: 98 +/- 19%); format: cell-based
[2] = n-octanol/aqueous buffer solution partition coefficient, log P of the compound at pH 6.8 after 4 hrs by HPLC method; format: physicochemical
Outline: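 Shake-flask partition between n-octanol and pH 6.8 buffer at a 1:1 ratio, room temperature, shaken 4 h. Compound concentration in each phase measured by HPLC.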

[3] = Cytotoxicity against human KBV cells assessed as cell survival at 5 uM after 72 hrs by MTT assay relative to control; format: cell-based; conditions: read-out: Survival
Outline: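 KBV cells (RPMI-1640 with 10% heat-inactivated FCS, 37 °C, 5% CO2, log-phase) were seeded in 96-well plates and exposed to compound alone at 5 µM for 72 h. MTT was added and incubated, then DMSO was added. OD was read at 570 nm and survival rate was calculated.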

[4] = molecular target: T1, ATP-dependent translocase ABCB1; assay: Reversal of P-gp-mediated drug resistance in human KBV cells assessed as potentiation of paclitaxel-induced cytotoxicity by measuring fold reduction in paclitaxel IC50 at 5 uM after 72 hrs by MTT assay relative to paclitaxel alone; format: cell-based
Outline: (§1)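 KBV cells cultured in RPMI-1640 with 10% heat-inactivated fetal calf serum at 37°C, 5% CO2, and used in log phase. Seeded in 96-well plates. Exposed to paclitaxel with or without modulator (5 or 10 µM) for 24, 48 or 72 h. MTT added, formazan dissolved in DMSO, OD read at 570 nm. Survival rate used to derive paclitaxel IC50. RF taken as the fold reduction of IC50 relative to paclitaxel alone.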

[5] = molecular target: T1, ATP-dependent translocase ABCB1; assay: Reversal of P-gp-mediated drug resistance in human KBV cells assessed as potentiation of paclitaxel-induced cytotoxicity by measuring fold reduction in paclitaxel IC50 at 10 uM after 72 hrs by MTT assay relative to paclitaxel alone; format: cell-based; outline: as §1

T1 sequence (P08183 whole entry): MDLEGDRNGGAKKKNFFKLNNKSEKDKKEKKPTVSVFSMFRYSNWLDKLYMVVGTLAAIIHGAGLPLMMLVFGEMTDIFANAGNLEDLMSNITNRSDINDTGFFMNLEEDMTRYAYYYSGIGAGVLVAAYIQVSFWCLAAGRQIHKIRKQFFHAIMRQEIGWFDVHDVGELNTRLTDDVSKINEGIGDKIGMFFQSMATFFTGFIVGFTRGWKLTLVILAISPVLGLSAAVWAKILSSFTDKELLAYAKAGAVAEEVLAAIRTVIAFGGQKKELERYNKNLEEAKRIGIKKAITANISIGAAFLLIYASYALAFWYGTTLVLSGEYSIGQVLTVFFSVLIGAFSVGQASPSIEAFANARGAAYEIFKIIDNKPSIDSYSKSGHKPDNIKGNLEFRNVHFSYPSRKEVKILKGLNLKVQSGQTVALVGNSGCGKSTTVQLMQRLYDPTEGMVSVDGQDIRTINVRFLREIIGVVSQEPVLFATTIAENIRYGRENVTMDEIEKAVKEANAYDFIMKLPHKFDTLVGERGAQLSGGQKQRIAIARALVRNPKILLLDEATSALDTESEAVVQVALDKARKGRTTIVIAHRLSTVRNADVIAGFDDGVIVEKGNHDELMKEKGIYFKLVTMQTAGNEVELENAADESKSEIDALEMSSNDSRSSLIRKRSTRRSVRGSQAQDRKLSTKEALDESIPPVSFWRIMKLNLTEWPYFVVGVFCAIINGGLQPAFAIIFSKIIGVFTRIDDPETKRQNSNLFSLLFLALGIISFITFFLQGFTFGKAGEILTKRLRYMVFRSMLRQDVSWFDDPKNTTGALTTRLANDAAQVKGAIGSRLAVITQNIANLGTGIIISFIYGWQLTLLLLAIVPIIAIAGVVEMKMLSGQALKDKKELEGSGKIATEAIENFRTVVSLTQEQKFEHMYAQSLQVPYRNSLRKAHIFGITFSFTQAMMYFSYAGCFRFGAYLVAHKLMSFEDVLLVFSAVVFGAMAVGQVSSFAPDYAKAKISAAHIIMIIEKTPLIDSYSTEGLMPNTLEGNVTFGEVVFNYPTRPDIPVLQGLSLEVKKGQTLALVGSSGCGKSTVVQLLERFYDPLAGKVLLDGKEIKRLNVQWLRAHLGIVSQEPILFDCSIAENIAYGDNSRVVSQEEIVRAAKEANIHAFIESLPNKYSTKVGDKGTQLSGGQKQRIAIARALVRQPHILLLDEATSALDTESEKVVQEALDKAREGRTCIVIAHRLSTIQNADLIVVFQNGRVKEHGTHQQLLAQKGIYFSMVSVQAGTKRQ

## CC1(C)CC[C@]2(C(=O)OCCN)CC[C@]3(C)C(=CC[C@@H]4[C@@]5(C)Cc6nccnc6[C@@](C)(CO)[C@@H]5CC[C@]43C)[C@@H]2C1
[1]
  Survival: 24%
[2]
  logD at 4 h: 0.36
[3]
  viability at 72 h, 5 µM: 116%

## COc1ccc(CCN(C)CCCC(C#N)(c2ccc(OC)c(OC)c2)C(C)C)cc1OC (stereo not drawn)
[1]
  Survival: 23%

## CC1(C)CC[C@]2(C(=O)N[C@@H](CCC(=O)O)C(=O)O)CC[C@]3(C)C(=CC[C@@H]4[C@@]5(C)Cc6nccnc6[C@@](C)(CO)[C@@H]5CC[C@]43C)[C@@H]2C1
[1]
  Survival: 80%
[2]
  logD at 4 h: -0.66
[3]
  viability at 72 h, 5 µM: 91%

## CC(C)[C@H](NC(=O)[C@]12CCC(C)(C)C[C@H]1C1=CC[C@@H]3[C@@]4(C)Cc5nccnc5[C@@](C)(CO)[C@@H]4CC[C@@]3(C)[C@]1(C)CC2)C(=O)O
[1]
  Survival: 114%
[2]
  logD at 4 h: -0.78
[3]
  viability at 72 h, 5 µM: 83%

## CC1(C)CC[C@]2(C(=O)OCCOC(=O)[C@]34CCC(C)(C)C[C@H]3C3=CC[C@@H]5[C@@]6(C)CC[C@H](O)[C@@](C)(CO)[C@@H]6CC[C@@]5(C)[C@]3(C)CC4)CC[C@]3(C)C(=CC[C@@H]4[C@@]5(C)CC[C@H](O)[C@@](C)(CO)[C@@H]5CC[C@]43C)[C@@H]2C1
[1]
  Survival: 37%
[3]
  viability at 72 h, 5 µM: 136%

## CC1(C)CC[C@]2(C(=O)N3CCC[C@H]3C(=O)O)CC[C@]3(C)C(=CC[C@@H]4[C@@]5(C)Cc6nccnc6[C@@](C)(CO)[C@@H]5CC[C@]43C)[C@@H]2C1
[1]
  Survival: 91%
[2]
  logD at 4 h: 0.38
[3]
  viability at 72 h, 5 µM: 121%

## CC1(C)CC[C@]2(C(=O)N[C@@H](Cc3ccccc3)C(=O)O)CC[C@]3(C)C(=CC[C@@H]4[C@@]5(C)Cc6nccnc6[C@@](C)(CO)[C@@H]5CC[C@]43C)[C@@H]2C1
[1]
  Survival: 129%
[2]
  logD at 4 h: -0.32
[3]
  viability at 72 h, 5 µM: 94%

## C[C@H](NC(=O)[C@]12CCC(C)(C)C[C@H]1C1=CC[C@@H]3[C@@]4(C)Cc5nccnc5[C@@](C)(CO)[C@@H]4CC[C@@]3(C)[C@]1(C)CC2)C(=O)O
[1]
  Survival: 264%
[2]
  logD at 4 h: -1.07
[3]
  viability at 72 h, 5 µM: 98%

## CC1(C)CC[C@]2(C(=O)ONC(=O)CCC(=O)O)CC[C@]3(C)C(=CC[C@@H]4[C@@]5(C)Cc6nccnc6[C@@](C)(CO)[C@@H]5CC[C@]43C)[C@@H]2C1
[1]
  Survival: 112%
[2]
  logD at 4 h: -0.78
[3]
  viability at 72 h, 5 µM: 89%

## CC1(C)CC[C@]2(C(=O)N[C@@H](Cc3ccc(O)cc3)C(=O)O)CC[C@]3(C)C(=CC[C@@H]4[C@@]5(C)Cc6nccnc6[C@@](C)(CO)[C@@H]5CC[C@]43C)[C@@H]2C1
[1]
  Survival: 68%
[2]
  logD at 4 h: -0.03
[3]
  viability at 72 h, 5 µM: 76%

## CC1(C)CC[C@]2(C(=O)O)CC[C@]3(C)C(=CC[C@@H]4[C@@]5(C)Cc6nccnc6[C@@](C)(COC(=O)C6CCCCC6C(=O)O)[C@@H]5CC[C@]43C)[C@@H]2C1 (stereo partly drawn)
[1]
  Survival: 100%
[2]
  logD at 4 h: -0.33
[3]
  viability at 72 h, 5 µM: 95%

## CC1(C)CC[C@]2(C(=O)n3ccnc3)CC[C@]3(C)C(=CC[C@@H]4[C@@]5(C)CC[C@H](O)[C@@](C)(CO)[C@@H]5CC[C@]43C)[C@@H]2C1
[2]
  logD at 4 h: -0.4

## COC(=O)CCC(=O)NOC(=O)[C@]12CCC(C)(C)C[C@H]1C1=CC[C@@H]3[C@@]4(C)Cc5nccnc5[C@@](C)(CO)[C@@H]4CC[C@@]3(C)[C@]1(C)CC2
[1]
  Survival: 32%
[2]
  logD at 4 h: -1.24
[3]
  viability at 72 h, 5 µM: 86%

## CC1(C)CC[C@]2(C(=O)NCC(=O)O)CC[C@]3(C)C(=CC[C@@H]4[C@@]5(C)Cc6nccnc6[C@@](C)(CO)[C@@H]5CC[C@]43C)[C@@H]2C1
[1]
  Survival: 101%
[2]
  logD at 4 h: -0.43
[3]
  viability at 72 h, 5 µM: 96%

## CC1(C)CC[C@]2(C(=O)OCCCOC(=O)[C@]34CCC(C)(C)C[C@H]3C3=CC[C@@H]5[C@@]6(C)CC[C@H](O)[C@@](C)(CO)[C@@H]6CC[C@@]5(C)[C@]3(C)CC4)CC[C@]3(C)C(=CC[C@@H]4[C@@]5(C)CC[C@H](O)[C@@](C)(CO)[C@@H]5CC[C@]43C)[C@@H]2C1
[1]
  Survival: 45%
[3]
  viability at 72 h, 5 µM: 107%

## CSCC[C@H](NC(=O)[C@]12CCC(C)(C)C[C@H]1C1=CC[C@@H]3[C@@]4(C)Cc5nccnc5[C@@](C)(CO)[C@@H]4CC[C@@]3(C)[C@]1(C)CC2)C(=O)O
[1]
  Survival: 94%
[2]
  logD at 4 h: -0.2
[3]
  viability at 72 h, 5 µM: 94%

## CC1(C)CC[C@]2(C(=O)On3nnc4ccccc43)CC[C@]3(C)C(C(=O)C[C@@H]4[C@@]5(C)CCC(=O)[C@@](C)(CO)[C@@H]5CC[C@]43C)[C@@H]2C1 (stereo partly drawn)
[1]
  Survival: 127%
[2]
  logD at 4 h: 0.14
[3]
  viability at 72 h, 5 µM: 110%

## CC1(C)CC[C@]2(C(=O)On3nnc4cccnc43)CC[C@]3(C)C(=CC[C@@H]4[C@@]5(C)CC[C@H](O)[C@@](C)(CO)[C@@H]5CC[C@]43C)[C@@H]2C1
[1]
  Survival: 115%
[2]
  logD at 4 h: -0.23
[3]
  viability at 72 h, 5 µM: 94%

## CC1(C)CC[C@]2(C(=O)OCCCCCOC(=O)[C@]34CCC(C)(C)C[C@H]3C3=CC[C@@H]5[C@@]6(C)CC[C@H](O)[C@@](C)(CO)[C@@H]6CC[C@@]5(C)[C@]3(C)CC4)CC[C@]3(C)C(=CC[C@@H]4[C@@]5(C)CC[C@H](O)[C@@](C)(CO)[C@@H]5CC[C@]43C)[C@@H]2C1
[1]
  Survival: 42%
[3]
  viability at 72 h, 5 µM: 123%

## COc1cc2c(cc1OC)CN(CCc1ccc(NC(=O)c3cc(OC)c(OC)cc3NC(=O)c3cnc4ccccc4c3)cc1)CC2
[4]
  fold change (FC): 75.95
[5]
  fold change (FC): 89.41

## CC1(C)CC[C@]2(C(=O)O)CC[C@]3(C)C(=CC[C@@H]4[C@@]5(C)CC[C@H](O)[C@@](C)(CO)[C@@H]5CC[C@]43C)[C@@H]2C1 [HEDERAGENIN]
[1]
  Survival: 100%

## CC1(C)CC[C@]2(C(=O)N[C@@H](CO)C(=O)O)CC[C@]3(C)C(=CC[C@@H]4[C@@]5(C)Cc6nccnc6[C@@](C)(CO)[C@@H]5CC[C@]43C)[C@@H]2C1
[1]
  Survival: 76%
[2]
  logD at 4 h: -0.11
[3]
  viability at 72 h, 5 µM: 102%

## CC1(C)CC[C@]2(C(=O)O)CC[C@]3(C)C(=CC[C@@H]4[C@@]5(C)Cc6nccnc6[C@@](C)(COC(=O)CCC(=O)O)[C@@H]5CC[C@]43C)[C@@H]2C1
[1]
  Survival: 102%
[2]
  logD at 4 h: -0.28
[3]
  viability at 72 h, 5 µM: 96%

## Cl.Cl.Cl.O[C@@H](COc1cccc2ncccc12)CN1CCN([C@@H]2c3ccccc3[C@@H]3[C@H](c4ccccc42)C3(F)F)CC1 [ZOSUQUIDAR TRIHYDROCHLORIDE]
[4]
  fold change (FC): 32.5
[5]
  fold change (FC): 114.11

## CC(C)C[C@H](NC(=O)[C@]12CCC(C)(C)C[C@H]1C1=CC[C@@H]3[C@@]4(C)Cc5nccnc5[C@@](C)(CO)[C@@H]4CC[C@@]3(C)[C@]1(C)CC2)C(=O)O
[1]
  Survival: 76%
[2]
  logD at 4 h: 0.08
[3]
  viability at 72 h, 5 µM: 130%

## CC1(C)CC[C@]2(C(=O)OCCCCOC(=O)[C@]34CCC(C)(C)C[C@H]3C3=CC[C@@H]5[C@@]6(C)CC[C@H](O)[C@@](C)(CO)[C@@H]6CC[C@@]5(C)[C@]3(C)CC4)CC[C@]3(C)C(=CC[C@@H]4[C@@]5(C)CC[C@H](O)[C@@](C)(CO)[C@@H]5CC[C@]43C)[C@@H]2C1
[1]
  Survival: 44%
[3]
  viability at 72 h, 5 µM: 92%

## CC1(C)CC[C@]2(C(=O)N[C@@H](CC(=O)O)C(=O)O)CC[C@]3(C)C(=CC[C@@H]4[C@@]5(C)Cc6nccnc6[C@@](C)(CO)[C@@H]5CC[C@]43C)[C@@H]2C1
[1]
  Survival: 81%
[2]
  logD at 4 h: -0.39
[3]
  viability at 72 h, 5 µM: 90%

## CC1(C)CC[C@]2(C(=O)O)CC[C@]3(C)C(=CC[C@@H]4[C@@]5(C)Cc6nccnc6[C@@](C)(CO)[C@@H]5CC[C@]43C)[C@@H]2C1
[1]
  Survival: 61%
[2]
  logD at 4 h: 0.24
[3]
  viability at 72 h, 5 µM: 89%

## CC1(C)CC[C@]2(C(=O)On3nnc4ccc(Cl)cc43)CC[C@]3(C)C(=CC[C@@H]4[C@@]5(C)CC[C@H](O)[C@@](C)(CO)[C@@H]5CC[C@]43C)[C@@H]2C1
[1]
  Survival: 111%
[2]
  logD at 4 h: -0.75
[3]
  viability at 72 h, 5 µM: 97%

## CC1(C)CC[C@]2(C(=O)O)CC[C@]3(C)C(C(=O)C[C@@H]4[C@@]5(C)CCC(=O)[C@@](C)(CO)[C@@H]5CC[C@]43C)[C@@H]2C1 (stereo partly drawn)
[1]
  Survival: 104%
[3]
  viability at 72 h, 5 µM: 102%

## CC1(C)CC[C@]2(C(=O)O)CC[C@]3(C)C(=CC[C@@H]4[C@@]5(C)Cc6nccnc6[C@@](C)(COC(=O)c6ccccc6C(=O)O)[C@@H]5CC[C@]43C)[C@@H]2C1
[1]
  Survival: 85%
[2]
  logD at 4 h: -0.66
[3]
  viability at 72 h, 5 µM: 116%

## CC1(C)CC[C@]2(C(=O)On3nnc4ccc(Cl)cc43)CC[C@]3(C)C(C(=O)C[C@@H]4[C@@]5(C)CCC(=O)[C@@](C)(CO)[C@@H]5CC[C@]43C)[C@@H]2C1 (stereo partly drawn)
[1]
  Survival: 112%
[2]
  logD at 4 h: 0.1
[3]
  viability at 72 h, 5 µM: 98%
